Experimental findings from the RNAGym collection of RNA variant scans (doi:10.1126/science.aae0568) are described below.

Fewer inactive variants are shown than the library holds.

B1: tRNA (parent)
chain: GUUCCGUUGGCGUAAUGGUAACGCGUCUCCCUCCUAAGGAGAAGACUGCGGGUUCGAGUCCCGUACGGAACG

The variants in the data set derive from B1. The data set is described as follows: yeast fitness relative to wild type (ratio to wild type); higher = fitter; tRNA-Arg(CCU), competitive growth, 37 C, YPD. An outline of the steps:
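Variants of the tRNA-Arg(CCU) gene were chemically synthesised with a 3% per-site mutation rate across 69 sites and placed at the native genomic locus in Saccharomyces cerevisiae. Six parallel replicates of the pooled strains were competed in YPD at 37°C for 24 hours, and gene amplicons from the start and end populations were read by 100-nucleotide paired-end sequencing. Darwinian fitness relative to wild type was derived from changes in genotype frequencies. Genotypes required ≥ 100 starting reads, and estimates < 0.5 were set to 0.5.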
With A37U G41C C46G, the yeast fitness is at most 0.5.

C30A A37C G38C: the yeast fitness is at most 0.5.

For G18A A36C G48A, the yeast fitness is at most 0.5.

As to G12C A20G C34U C49G, the yeast fitness was found to be 0.711.

On to A20U A45G G50A G52A, for which the yeast fitness came to 0.602.

For the variant C5U G58A C61U A70G, the yeast fitness was 0.797.

Turning to C5G G51A G68A, the yeast fitness was at most 0.5.

With U2A A15C G58C A69U, the yeast fitness is at most 0.5.

With A15C A36G, the yeast fitness was 0.888.

For U19G C27G A65C C66G, the yeast fitness came out at 0.907.

As to C4U G12A A40U A65C, the yeast fitness was at most 0.5.

Take G18A A42C G48A C60A: the yeast fitness is at most 0.5.

Consider U3C C30U A37G C61A, for which the yeast fitness was at most 0.5.

Turning to U7G C31G A36C, the yeast fitness was at most 0.5.

As to C11U A37C C46G C60U C61A, the yeast fitness amounted to 0.536.

Turning to C5U C24U A36G C46A, the yeast fitness came out at 0.92.

As for U13A C22G C24A C46G C55U, the yeast fitness was 0.551.

Regarding G10A C60G G67A, the yeast fitness is at most 0.5.

With G10C C31G C49U, the yeast fitness is at most 0.5.

Take U28C U59G: the yeast fitness came to 0.852.

Consider C4G C5U, for which the yeast fitness was determined as 0.751.

Take C34G U64G: the yeast fitness was found to be 0.518.

As for C24U G51C U53C, the yeast fitness is at most 0.5.

Regarding G10C U47G, the yeast fitness was at most 0.5.

C29U G48C A65U: the yeast fitness is at most 0.5.

On to C24G C49G C55A, for which the yeast fitness is at most 0.5.

Take A21G A42U G56A C61U: the yeast fitness was at most 0.5.

For the variant U54G C55G A65U, the yeast fitness was at most 0.5.

Take C4A G23C C31U A36C A43C G50C A70U: the yeast fitness was at most 0.5.

On to A14U C22A U28A C30U U53A U54C, for which the yeast fitness is at most 0.5.

Consider C27A G56C A70U, for which the yeast fitness was at most 0.5.

On to C29A A37G C49A U64C G68A, for which the yeast fitness was at most 0.5.

Take U2C G12C A40C: the yeast fitness is at most 0.5.

In the case of U7A A37C G51A G67A, the yeast fitness was at most 0.5.

Consider U28A A36C, for which the yeast fitness turned out to be 0.511.

Consider A21G C27G C29A G50A, for which the yeast fitness was at most 0.5.

With A14U C46A G51C A57U U64G, the yeast fitness was found to be 0.584.

C5G C55A C62U: the yeast fitness was 0.546.

For the variant C11U C24U C34G A70G, the yeast fitness was at most 0.5.

For the variant C11G C24U U28C G51A, the yeast fitness is at most 0.5.

For the variant G18A G41C U54A G63A, the yeast fitness was at most 0.5.

On to C5U C61A G67A, for which the yeast fitness worked out at 0.576.

Turning to C22A U47A G63C, the yeast fitness was at most 0.5.

Take U3C C24U C46U C62U: the yeast fitness was at most 0.5.

In the case of G12A C22G C29U, the yeast fitness stood at 0.551.

For A40G A45C, the yeast fitness was 0.846.

In the case of G10A A37U A45G C46G C55A, the yeast fitness is at most 0.5.

With A15G G50A U54A A57C, the yeast fitness is 0.583.

Turning to C11A U16C, the yeast fitness came to 0.644.

On to U28A C34G, for which the yeast fitness stood at 0.707.

On to C5U U16G U35A, for which the yeast fitness was at most 0.5.

As for G18A A37G C61U, the yeast fitness is at most 0.5.

In the case of C46A G52A, the yeast fitness came out at 0.816.

For C11G C30U C31A A40U C49A, the yeast fitness was at most 0.5.

U8C G23A C30U C55A: the yeast fitness is at most 0.5.

G23A A36G C55G G63A A69U: the yeast fitness is at most 0.5.

Consider G10A G12A C34U A45U C49G, for which the yeast fitness is at most 0.5.

As to U28C C29G C62U, the yeast fitness was at most 0.5.

Take G6C C29G C66G: the yeast fitness was at most 0.5.

Take U3C C11A C27G C33A A43C C46A C62A C66U: the yeast fitness was at most 0.5.

In the case of C5G A14U A36C C61G C62A A69C, the yeast fitness was at most 0.5.

Take G25A G68A: the yeast fitness is 1.02.

On to G58A G67A, for which the yeast fitness was found to be 0.851.

A15U C24U U64C: the yeast fitness is at most 0.5.

Take A15G C34U G41C C49U: the yeast fitness is at most 0.5.

With A14G G38A C60U G67C, the yeast fitness is at most 0.5.

Take G12C C49A: the yeast fitness was 0.562.

As to U19A U35A A36U C55G G56C, the yeast fitness was at most 0.5.

Consider U8A C30A A37G C46U A57C, for which the yeast fitness came out at 0.579.

In the case of C4A A21U G52A, the yeast fitness was at most 0.5.

Regarding C4G C33U A37U G38A A42C, the yeast fitness is at most 0.5.

In the case of C22U C46G C49G, the yeast fitness worked out at 0.564.

As for G52U A65G, the yeast fitness is 0.793.

As to U26G C27G C33U G39C U47C C49U, the yeast fitness is at most 0.5.

Consider C5A G10A A21C C24A A65C, for which the yeast fitness was at most 0.5.

As for C11A A20U C22U G67C, the yeast fitness was at most 0.5.

On to C33G A37G A43C G58C, for which the yeast fitness worked out at 0.547.

Consider C27U U28G A40C C46A C49U A70U, for which the yeast fitness came to 0.695.

Take A37C C46G C62U A69U: the yeast fitness was 0.673.

For U19A A43U, the yeast fitness turned out to be 1.

As to U8C G38C C49U C62U A69U, the yeast fitness stood at 0.568.

In the case of G25C C49U G63A, the yeast fitness is 0.83.

Take C29U C66U: the yeast fitness is 0.796.

For the variant C22U A43G, the yeast fitness was 0.835.

Take U13C A45U: the yeast fitness is 0.929.

On to U8C U13A U32C A69U, for which the yeast fitness stood at 0.677.

For G6C C27U A45G U64A, the yeast fitness was determined as 0.67.

For A15C C30G A42C G56A A57U G63A, the yeast fitness is at most 0.5.

As for A21U C61U, the yeast fitness stood at 0.709.

Turning to U2A U3G C29G C30G C46A, the yeast fitness was at most 0.5.

Consider C27U C31U U53C, for which the yeast fitness was 0.678.

Consider C11A A21C A43G C60U C62U A70C, for which the yeast fitness was at most 0.5.

With A40G G51A C55U, the yeast fitness amounted to 0.556.

Turning to C4U A15C C29G C30G A43C, the yeast fitness was at most 0.5.

Consider U32C C55U, for which the yeast fitness came out at 0.651.

Regarding C5G G18A C22U, the yeast fitness was at most 0.5.

For A14G C22G A70U, the yeast fitness worked out at 0.774.

For the variant C34G C49U, the yeast fitness came out at 0.708.

For G18C A69U, the yeast fitness was determined as 0.695.

In the case of G38C G68A, the yeast fitness was found to be 0.62.

For the variant C5G C30A, the yeast fitness stood at 0.736.

Take C34U G39A G48C A65U: the yeast fitness is at most 0.5.

For the variant G18A A20G U26G G50C G63C, the yeast fitness is at most 0.5.

G12C C24U G48C G68A A69C: the yeast fitness is at most 0.5.

For the variant C29G G52C A57U A65G, the yeast fitness is at most 0.5.

Consider A14G G39A A43U, for which the yeast fitness stood at 0.643.

Consider U3A C24A U28C C61A, for which the yeast fitness is at most 0.5.

As for G6A A21U C62U, the yeast fitness is at most 0.5.

For the variant C5G C34A C49U, the yeast fitness is at most 0.5.

U8C A21U C34A A40C G68C: the yeast fitness is at most 0.5.

As for G23A C66U, the yeast fitness came to 0.824.

In the case of C11A G48A C55U, the yeast fitness was at most 0.5.

For the variant C22A A36G A42G, the yeast fitness was at most 0.5.

As to G6U G63C, the yeast fitness came to 0.615.

Consider G12A C55U G63C, for which the yeast fitness was at most 0.5.

On to G9C C11G C24U C31U U59A A70C, for which the yeast fitness was found to be 0.563.

For C30U A57G C66U, the yeast fitness came out at 0.53.

Turning to U28G C33A A45C, the yeast fitness is at most 0.5.

For the variant A20G U47A U53A, the yeast fitness is at most 0.5.

Take G25C G67A: the yeast fitness stood at 1.01.

For U16A G23A C33A, the yeast fitness was 0.644.

Turning to A40C A57U G58A, the yeast fitness came out at 0.644.

As to U32C A70C, the yeast fitness amounted to 0.991.

On to A15U A45C C46A C66U, for which the yeast fitness was at most 0.5.

For the variant U3A C11G A14C C24G C62U A65G, the yeast fitness is 0.595.

For the variant C31U C60G A70G, the yeast fitness stood at 0.675.

With A20G A36C G48C U53C A70C, the yeast fitness was at most 0.5.

On to C11A G50C C61A A69G, for which the yeast fitness was at most 0.5.

Take C4U U7C A15C U16G A70G: the yeast fitness was at most 0.5.

For U3C U13A A20C C30A C31A U54A C55U, the yeast fitness was at most 0.5.

In the case of U3A C49G, the yeast fitness turned out to be 0.792.

In the case of C31A U47A, the yeast fitness came to 0.673.

As to G18A G48A A57C U59C, the yeast fitness was at most 0.5.

G12A C30G U59A: the yeast fitness is at most 0.5.

For the variant G52C G67A, the yeast fitness amounted to 0.709.

Regarding C5A G23C C61G C62U C66U, the yeast fitness is at most 0.5.

G12A U19G: the yeast fitness was found to be 0.893.

For C22A A37C A65G, the yeast fitness came to 0.691.

U2A U28A C55G: the yeast fitness was at most 0.5.

Consider C29G C34G C60G, for which the yeast fitness stood at 0.562.

With A21C U28C A45G, the yeast fitness amounted to 0.603.

C31A A36U U53A: the yeast fitness is at most 0.5.

Regarding C4U C5G U28C A70C, the yeast fitness is 0.637.

In the case of C11U C27A G56C C62A A65C, the yeast fitness was at most 0.5.

Regarding G39A A40C C60U G68U, the yeast fitness was at most 0.5.

For the variant G17C C55G, the yeast fitness was found to be 0.616.

Regarding U2C G44C, the yeast fitness stood at 0.846.

As to G10A C29U C49U G56A, the yeast fitness was determined as 0.633.

With G9C U13C A69C, the yeast fitness was 0.564.

On to A15G U47G, for which the yeast fitness came to 0.782.

As for C29U C31A G38C, the yeast fitness was at most 0.5.

G18C G52A A57U A65C: the yeast fitness was at most 0.5.

As for C34A C46G, the yeast fitness was determined as 0.693.

As to C4A U26C A37G G67C, the yeast fitness was at most 0.5.

Consider C5U G25A U32G, for which the yeast fitness is at most 0.5.

Consider U28A U54A, for which the yeast fitness came to 0.594.

For the variant A36U G41C, the yeast fitness is 0.686.

As for C22A C31G G68A, the yeast fitness was at most 0.5.

C61G A65C: the yeast fitness was determined as 0.658.

For the variant G9C A20G, the yeast fitness was 0.668.

For the variant G23C C66G, the yeast fitness is at most 0.5.

Consider A14G A37C A65G, for which the yeast fitness was 0.659.

With C22A A36G G41A, the yeast fitness was 0.548.

Consider U28A G48C A70C, for which the yeast fitness is at most 0.5.

On to U26C C31U, for which the yeast fitness is 1.07.

In the case of C55A U59G A65C, the yeast fitness was at most 0.5.

Turning to A15U A20C C27U, the yeast fitness came out at 0.748.
